Test system: MS2 coat protein
Assay: apparent Kd, MS2 coat protein; higher = weaker binding; RNA-MaP array; FMN 200 µM where present
In short: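 Stalled E. coli RNA polymerase produced the designs on Illumina sequencing-chip clusters. SNAP-549-labelled MS2 coat protein was added from 0.7 or 1.5 nM, doubling to 3 µM, without and then with constant ligand, in 100 mM Tris-HCl pH 7.5, 80 mM KCl, 4 mM MgCl2, BSA, DTT, yeast tRNA and Tween-20. The apparent Kd is the median of filtered per-cluster fits of green signal normalised to red-channel RNA signal and control-cluster median Fmax.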

[1] = designed as: OFF switch for flavin mononucleotide, no ligand
[2] = ligand present: flavin mononucleotide, designed as: OFF switch for flavin mononucleotide
[3] = designed as: ON switch for flavin mononucleotide, no ligand
[4] = ligand present: flavin mononucleotide, designed as: ON switch for flavin mononucleotide

| Sequence | apparent Kd [1] | apparent Kd [2] | apparent Kd [3] | apparent Kd [4] |
| --- | --- | --- | --- | --- |
| UAUAUAUAGUAAGGAUAUGUAAUUAUUUUAUGAACAGAAGGUACUGACAUGAGGAUCACCCAUGUUUUAGUGUGGGCAUGUAGA | 82.9 nM | 119 nM |  |  |
| AGCUAAGAGUUAAUUGUGACAGUGAGAAGGCAAUAGUUUGUGACCGACAUGAGGAUCACCCAUGUUGAGGAUAUCACUAGCUAC | 6.83 nM | 19.4 nM |  |  |
| UAAAUUAACAAGAAGGCUAACAUGAGGAUCACCCAUGUUGUACAUGGAUAUAGAGGAUAUUGCUAUUAAUUAUUUAUCAUAAUU | 21.2 nM | 18.9 nM |  |  |
| UGUCGGAGCAGAGGAUAUUACAUGAGGAUCACCCAUGUAUGAACCAAUAACUGGAAACAGCAAUGUAAGAAGGCUGCUCCGACA | 7.6 nM | 42.5 nM |  |  |
| UGUUUCUUGUAAGGAUAUACUAGCGAUAAGCUAGUAGAAGGUACUGUCUUUUGUAUCUCAUAUUUACAUGAGGAUCACCCAUGU |  |  | 9.41 nM | 8.07 nM |
| UGGUAGUAGGGAGGAUAUGGGAAGAUACAUGAGGAUCACCCAUGUUUAAGAAUGCCGAGAGGCAACUAGAAGGCCCUAGUACCU |  |  | 324 nM | 23.7 nM |
| UUUGGGUGGCUGGAGGAUAUCCUUGUUGUUACAUGAGGAUCACCCAUGUGCCGCGCGGUUCGCGAGGAGAAGGCUGGCGGCCGUU |  |  | 331 nM | 61.3 nM |
| GCGUAAUAGGUGUAGCUAGUCGUGCAAGAAGGGUGGUGAACAUGAGGAUCACCCAUGUGGUCAGUACAGGAUAUUGCUAUACGC |  |  | 542 nM | 130 nM |
| GAAGCCUGAGAGAAGGGCCACAUGAGGAUCACCCAUGUGUGCUCUCCUGUGGCAGGAUAUCUAUGGGCUGACUGGCUAAUCCAU | 6.84 nM | 4.6 nM |  |  |
| GAAUUCGCAUGAGGAUAUGCACUCAUUUCAUGUGCAGAAGGUAUAUCAUUAGACAUGAGGAUCACCCAUGUAUUGGUCAAUAAC |  |  | 17.8 nM | 14.8 nM |
| CUUGUGUUAGGAUAUGCGCCCUGAAGAAGCAGGGCCAGAGAGCAGAAGGAACAUGAGGAUCACCCAUGUGUGAC | 60.3 nM | 51.2 nM |  |  |
| AAAUUCUGAGGAUAUCGAUGUUUGUACAUGAGGAUCACCCAUGUCCUUUUUAUUUUUUCUCGAGAAGGCAGUGUAU | 38.1 nM | 35.3 nM |  |  |
| GGAUAGGACAGAGGAUAUACCGAUAGGAGAUACUAUCGACUAGUCCUCACAUGAGGAUCACCCAUGUAGAAGGCUGUCCUAUCG | 23.3 nM | 234 nM |  |  |
| AAUAUGUUGCAGAAGGCCAUGGUGUGGUAGUGCCUCAUGACAUGAGGAUCACCCAUGUCUGUGAUGGAGGAUAUGCAAUAUAUU | 67.2 nM | 152 nM |  |  |
| AGUCAGAGCAGAGGAUAUAUACAUGAGGAUCACCCAUGUGACUGACUACGCUAGAAAUAGCGUGUAUAGAAGGCUGCUCUGACA | 40.2 nM | 96.4 nM |  |  |
| UAUGGUAAAGUCAGGAUAUACGUACAUCAUUCUAGGUAGAAGGGACAUGAGGAUCACCCAUGUAUGGUAGUGUU | 62.2 nM | 67.6 nM |  |  |
| AAGGGACAUGAGGAUCACCCAUGUGAGGAUAUAUAAAUGUACCCGAUGGGAGUACACAAUAGAAGGCGCGGCUA | 40.7 nM | 32.8 nM |  |  |
| GUGGUCAGACAUGAGGAUCACCCAUGUGGAAUAAAUAACAGACAGGAUAUCCAAUAUAGGAUAUAGGAGAAGGGUCGAUUGGUG |  |  | 73.1 nM | 74.2 nM |
| ACAUAAAUUCGAGGAUAUCGGUGAUAUAAUUUACGAGAAGGCGAUAAUUGUUAUAAACUUAUAGACAUGAGGAUCACCCAUGUA |  |  | 32.1 nM | 31.9 nM |
| UGCGUUAAGCCCUUAAGUCGUCAACAUGAGGAUCACCCAUGUAGAAGGCAGCGGACGCAGCCGGCUGAGGAUAUACAUGUAGGU | 7.9 nM | 10.5 nM |  |  |
| GGAGCCGGCACCGAGGAUAUUCAUAUUAAAACAUGAGGAUCACCCAUGUAGGCCAGAAGGCCUUGGGAGAAGGCGGAUCGGCUCG |  |  | 611 nM | 38.4 nM |

From the EternaBench riboswitch data
